According to ChEMBL document CHEMBL1955778, “Design and synthesis of novel 7-aminoquinazoline derivatives: antitumor and anticonvulsant activities” (Bioorg Med Chem Lett, 2012):

Assays:
[1] = Neurotoxicity in ip dosed mouse assessed as impaired motor coordination administered 30 mins prior to test by chimney test; type: toxicity, organism-based; conditions: in vivo
How it was run: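 Mice, Chimney test. TD50 is the dose that produces minimal neurological toxicity (impaired motor coordination) in 50% of animals, estimated from testing at several doses.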

[2] = Toxicity in ip dose mouse assessed as mortality; type: organism-based; conditions: in vivo
How it was run: (§1)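 In mice, LD50 is the dose causing 50% mortality. ED50 is the dose protecting 50% of mice against pentylenetetrazole-induced seizures. Therapeutic index = LD50/ED50.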

[3] = test system: Mus musculus; experiment: Anticonvulsant activity in mouse assessed as protection against picrotoxin-induced seizure at 1.5 mmol/kg, ip administered 30 min prior to picrotoxin-challenge measured after 60 mins relative to control; type: functional
[4] = test system: Mus musculus; experiment: Anticonvulsant activity in mouse assessed as protection against pentylenetetrazol-induced seizure at 1.5 mmol/kg, ip administered 30 min prior to pentylenetetrazol-challenge measured after 60 mins relative to control; type: functional
[5] = test system: Mus musculus; experiment: Anticonvulsant activity in mouse assessed as protection against strychnine-induced seizure at 1.5 mmol/kg, ip administered 30 min prior to strychnine-challenge measured after 60 mins relative to control; type: functional
[6] = test system: Mus musculus; experiment: Anticonvulsant activity in mouse assessed as protection against maximal electroshock-induced seizure at 1.5 mmol/kg, ip administered 30 min prior to maximal electroshock-challenge measured after 60 mins relative to control; type: functional
[7] = test system: Mus musculus; experiment: Anticonvulsant activity in ip dosed mouse assessed as protection against pentylenetetrazol-induced seizure administered 30 min prior to pentylenetetrazol-challenge measured after 60 mins; type: functional
How it was run: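 Mice received several doses for quantification. ED50 taken as the dose protecting 50% of mice against pentylenetetrazol-induced seizures.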

[8] = test system: Mus musculus; experiment: Anticonvulsant activity in mouse assessed as protection against maximal electroshock-induced seizure at 1.4 mmol/kg, ip administered 30 min prior to maximal electroshock-challenge measured after 60 mins relative to control; type: functional
[9] = species: Mus musculus; experiment: Protective index, ratio of TD50 for mouse to ED50 for pentylenetetrazol-induced seizure in mouse; type: functional
How it was run: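 Mice. Index is TD50/ED50. TD50 is the dose causing minimal neurological toxicity in 50% of mice in the Chimney test. ED50 is the dose protecting 50% of mice against pentylenetetrazole-induced seizures. Both are estimated from testing at several doses.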

[10] = test system: Mus musculus; experiment: Anticonvulsant activity in mouse assessed as protection against pentylenetetrazol-induced seizure at 1.4 mmol/kg, ip administered 30 min prior to pentylenetetrazol-challenge measured after 60 mins relative to control; type: functional
[11] = test system: Mus musculus; experiment: Anticonvulsant activity in mouse assessed as protection against picrotoxin-induced seizure at 1.4 mmol/kg, ip administered 30 min prior to picrotoxin-challenge measured after 60 mins relative to control; type: functional
[12] = test system: Mus musculus; experiment: Anticonvulsant activity in mouse assessed as protection against strychnine-induced seizure at 1.4 mmol/kg, ip administered 30 min prior to strychnine-challenge measured after 60 mins relative to control; type: functional
[13] = Therapeutic index, ratio of LD50 for mouse to ED50 for pentylenetetrazol-induced seizure in mouse; type: organism-based; conditions: in vivo, read-out: Ratio LD50/ED50; how it was run: as §1

| Compound | TD50 at 0.5 h [1] | LD50 [2] | Activity [3] | Activity [4] | Activity [5] | Activity [6] | ED50 [7] | Activity [8] | Ratio TD50/ED50 [9] | Activity [10] | Activity [11] | Activity [12] | selectivity ratio [13] |
| --- | --- | --- | --- | --- | --- | --- | --- | --- | --- | --- | --- | --- | --- |
| CCCC(CCC)C(=O)[O-].[Na+] [VALPROATE SODIUM] | 2700 µmol/kg | 3000 µmol/kg | 100% | 100% | 100% | 100% | 1500 µmol/kg |  |  |  |  |  |  |
| Cc1ccccc1-n1c(C)nc2ccccc2c1=O [METHAQUALONE] | 1600 µmol/kg | 2000 µmol/kg |  |  |  |  | 1400 µmol/kg | 100% | 1.14 | 100% | 50% | 0% | 1.4 |
